Test results: ChEMBL document CHEMBL1145034

Columns and labels:
[1] = target: T1, Estrogen receptor (Mus musculus) (UniProt O08537+P19785); test: Vaginal activity relative to estradiol (E2); type: functional
Outline: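 Female CD-1 mice ovariectomized; 1 week later, compound instilled intravaginally in 10 μL sesame oil. Vaginal reductase induction measured and compared with 50 pg E2. n = 5–6 per group, at least two separate occasions.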

[2] = target: T2, Estrogen receptor (Rattus norvegicus) (UniProt P06211+Q62986); test: In vivo uterotropic activity at 100 ug subcutaneous dose in immature rats as ng estradiol dose for equivalent effect; type: functional, organism-based
Outline: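 Immature (22-day) female Sprague–Dawley rats given daily subcutaneous injections in 0.1 mL sesame oil for 3 days, 100 μg total dose; controls received oil. Uteri removed, blotted and weighed on day 4. Compared with 5 ng E2 run concurrently; n = 5, usually 2 separate experiments.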

[3] = target: T2, Estrogen receptor (Rattus norvegicus); test: Uterotropic activity relative to estradiol (E2); type: functional, tissue-based; details: Uterus
Outline: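 Immature female Sprague–Dawley rats, 22 days old, injected subcutaneously once a day for 3 days with test steroid in 0.1 mL sesame oil, 100 µg total dose; sesame oil controls; 5 ng E2 total run concurrently as reference. Uteri removed on day 4, blotted and weighed. n = 5, usually 2 separate experiments; activity expressed relative to E2.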

[4] = target: T1, Estrogen receptor (Mus musculus); test: In vivo vaginal activity in ovariectomised mice at 50 ng vaginal dose as pg estradiol dose for equivalent effect
[5] = target: Estrogen receptor beta (Homo sapiens) (UniProt Q92731); test: Binding of […] to human estrogen receptor beta ligand binding domain expressed in Escherichia coli
Outline: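 Competitive binding against [3H]E2 using lysates of E. coli expressing human ERβ LBD (M214–Q530); incubated overnight at 0–2 °C. Result given as RBA versus E2 (E2 = 100); mean of 3 experiments, each in duplicate.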

Rattus norvegicus = organism: Rattus norvegicus; test: Hydrolytic activity against esterase with hepatic microsomes relative to E16-1,2; details: Liver

Chain of Estrogen receptor beta (Homo sapiens) (Q92731 whole entry, the tested form may be a part): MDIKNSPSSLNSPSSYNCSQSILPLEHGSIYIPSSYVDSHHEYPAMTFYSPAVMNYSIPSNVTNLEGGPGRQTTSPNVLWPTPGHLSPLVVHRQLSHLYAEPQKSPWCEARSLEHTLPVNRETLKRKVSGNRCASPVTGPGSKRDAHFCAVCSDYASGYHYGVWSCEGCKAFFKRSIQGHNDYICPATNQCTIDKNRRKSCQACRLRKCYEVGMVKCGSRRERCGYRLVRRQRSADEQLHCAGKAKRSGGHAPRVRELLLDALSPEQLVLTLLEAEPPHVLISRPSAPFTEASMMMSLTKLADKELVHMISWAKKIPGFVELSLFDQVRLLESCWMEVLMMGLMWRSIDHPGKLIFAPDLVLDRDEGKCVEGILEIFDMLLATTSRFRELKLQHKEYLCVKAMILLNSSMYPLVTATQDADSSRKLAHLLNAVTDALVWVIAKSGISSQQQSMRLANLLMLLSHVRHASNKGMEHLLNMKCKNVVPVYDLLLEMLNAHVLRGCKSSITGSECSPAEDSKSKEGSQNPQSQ
T1 sequence (O08537 whole entry, looked up): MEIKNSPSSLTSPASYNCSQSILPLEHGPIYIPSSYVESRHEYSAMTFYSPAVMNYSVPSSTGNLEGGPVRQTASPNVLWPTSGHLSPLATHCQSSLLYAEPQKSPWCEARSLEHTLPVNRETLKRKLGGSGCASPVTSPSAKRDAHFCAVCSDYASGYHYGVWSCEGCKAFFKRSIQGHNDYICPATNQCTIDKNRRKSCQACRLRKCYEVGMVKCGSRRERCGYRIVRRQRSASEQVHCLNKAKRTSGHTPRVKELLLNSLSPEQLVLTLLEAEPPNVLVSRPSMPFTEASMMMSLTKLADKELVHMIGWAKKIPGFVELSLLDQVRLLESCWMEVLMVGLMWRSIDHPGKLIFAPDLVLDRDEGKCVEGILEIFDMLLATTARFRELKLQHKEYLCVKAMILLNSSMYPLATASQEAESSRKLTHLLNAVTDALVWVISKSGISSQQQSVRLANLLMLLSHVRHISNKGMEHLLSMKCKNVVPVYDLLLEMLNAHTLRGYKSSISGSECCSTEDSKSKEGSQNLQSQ
T1 sequence (P19785 whole entry, looked up): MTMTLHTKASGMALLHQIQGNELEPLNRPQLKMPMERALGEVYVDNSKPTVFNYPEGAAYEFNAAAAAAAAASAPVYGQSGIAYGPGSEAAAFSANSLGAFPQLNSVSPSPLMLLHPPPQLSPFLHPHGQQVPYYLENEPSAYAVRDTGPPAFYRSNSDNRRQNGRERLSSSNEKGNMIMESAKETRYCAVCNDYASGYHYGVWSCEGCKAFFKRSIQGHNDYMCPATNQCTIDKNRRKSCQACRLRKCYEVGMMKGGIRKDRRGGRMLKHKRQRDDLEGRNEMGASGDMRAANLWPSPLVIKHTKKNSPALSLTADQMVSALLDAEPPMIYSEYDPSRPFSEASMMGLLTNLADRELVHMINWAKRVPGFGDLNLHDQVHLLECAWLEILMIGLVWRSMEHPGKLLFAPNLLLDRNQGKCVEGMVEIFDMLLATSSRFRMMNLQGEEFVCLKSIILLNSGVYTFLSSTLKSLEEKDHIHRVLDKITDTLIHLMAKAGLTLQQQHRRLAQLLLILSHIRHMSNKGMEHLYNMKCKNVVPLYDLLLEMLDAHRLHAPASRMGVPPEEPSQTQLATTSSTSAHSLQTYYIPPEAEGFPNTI

`C[C@]12CC[C@@H]3c4ccc(O)cc4CC[C@H]3[C@@H]1C[C@@H](C(=O)OCCF)[C@@H]2O` showed a Vaginal activity [1] of 0.42, a Uterotropic activity [2] of 2 and a Uterotropic activity [3] of 0.02. The Vaginal activity [4] was 21.
Compound `CCOC(=O)CC[C@H]1C[C@]2(C)[C@@H](O)CC[C@H]2[C@@H]2CCc3cc(O)ccc3[C@@H]12` has an Activity [5] of 64 and an RHA (Rattus norvegicus) of 542%.
Work on `CC(C)OC(=O)[C@H]1C[C@H](O)[C@@]2(C)CC[C@@H]3c4ccc(O)cc4CC[C@H]3[C@H]12` yielded an RHA (Rattus norvegicus) of 0.4%.
With `CCOC(=O)C[C@@H]1Cc2cc(O)ccc2[C@H]2CC[C@]3(C)[C@@H](O)CC[C@H]3[C@H]12` the RHA (Rattus norvegicus) was 70%.
With `C[C@]12CC[C@@H]3c4ccc(O)cc4CC[C@H]3[C@@H]1[C@@H](C(=O)OCCF)C[C@@H]2O` the RHA (Rattus norvegicus) was 4.5%.
With `COC(=O)CC[C@H]1C[C@]2(C)[C@@H](O)CC[C@H]2[C@@H]2CCc3cc(O)ccc3[C@@H]12` the RHA (Rattus norvegicus) was 64%.
Work on `CCCOC(=O)[C@H]1C[C@H](O)[C@@]2(C)CC[C@@H]3c4ccc(O)cc4CC[C@H]3[C@H]12` yielded an RHA (Rattus norvegicus) of 7.8%.
Work on `COC(=O)C[C@H]1C[C@H](O)[C@@]2(C)CC[C@@H]3c4ccc(O)cc4CC[C@H]3[C@H]12` yielded an RHA (Rattus norvegicus) of 31%.
`CCCCOC(=O)[C@H]1C[C@H](O)[C@@]2(C)CC[C@@H]3c4ccc(O)cc4CC[C@H]3[C@H]12` showed an RHA (Rattus norvegicus) of 7%.
For `CCOC(=O)[C@@H]1C[C@H]2[C@@H]3CCc4cc(O)ccc4[C@H]3CC[C@]2(C)[C@H]1O`, the Activity [5] was 0.3 and the RHA (Rattus norvegicus) was 100%.
With `COC(=O)[C@H]1CC(O)[C@@]2(C)CC[C@@H]3c4ccc(O)cc4CC[C@H]3[C@H]12` (stereo partly specified) the Vaginal activity [1] was 0.38, the Uterotropic activity [2] was 0 and the RHA (Rattus norvegicus) was 1.7%. The Vaginal activity [4] was 19.
`COC(=O)C[C@H]1C[C@]2(C)[C@@H](O)CC[C@H]2[C@@H]2CCc3cc(O)ccc3[C@@H]12` showed a Vaginal activity [1] of 0.42, a Uterotropic activity [2] of 6.5 and a Uterotropic activity [3] of 0.07. The RHA (Rattus norvegicus) was 106% and the Vaginal activity [4] was 21.
For `COC(=O)[C@@H]1Cc2cc(O)ccc2[C@H]2CC[C@]3(C)[C@@H](O)CC[C@H]3[C@@H]21`, the Vaginal activity [1] was 1, the Uterotropic activity [2] was 10.5 and the Uterotropic activity [3] was 0.11. It also gave an RHA (Rattus norvegicus) of 0% and a Vaginal activity [4] of 50.
With `CCOC(=O)[C@@H]1Cc2cc(O)ccc2[C@H]2CC[C@]3(C)[C@@H](O)CC[C@H]3[C@@H]21` the Activity [5] was 9, the Vaginal activity [1] was 0.44 and the Uterotropic activity [2] was 4. The Uterotropic activity [3] was 0.04, the RHA (Rattus norvegicus) was 0% and the Vaginal activity [4] was 22.
For `CCOC(=O)C[C@H]1Cc2cc(O)ccc2[C@H]2CC[C@]3(C)[C@@H](O)CC[C@H]3[C@H]12`, the RHA (Rattus norvegicus) was 0%.
Compound `CCCOC(=O)[C@@H]1Cc2cc(O)ccc2[C@H]2CC[C@]3(C)[C@@H](O)CC[C@H]3[C@@H]21` has an RHA (Rattus norvegicus) of 0%.
In the case of `CCCCOC(=O)[C@@H]1Cc2cc(O)ccc2[C@H]2CC[C@]3(C)[C@@H](O)CC[C@H]3[C@@H]21`, the RHA (Rattus norvegicus) is reported as 0%.
In the case of `C[C@]12CC[C@@H]3c4ccc(O)cc4CC[C@H]3[C@@H]1CC[C@@H]2O`, the Activity [5] is reported as 100.
`CCOC(=O)C[C@H]1C[C@H](O)[C@@]2(C)CC[C@@H]3c4ccc(O)cc4CC[C@H]3[C@H]12` was tested, and the RHA (Rattus norvegicus) was 71%.
For `C[C@]12CC[C@@H]3c4ccc(O)cc4C[C@@H](C(=O)OCCF)[C@H]3[C@@H]1CC[C@@H]2O`, the RHA (Rattus norvegicus) was 0%.
For `COC(=O)CC[C@H]1C[C@H](O)[C@@]2(C)CC[C@@H]3c4ccc(O)cc4CC[C@H]3[C@H]12`, the RHA (Rattus norvegicus) was 248%.
`CCOC(=O)[C@H]1C[C@H](O)[C@@]2(C)CC[C@@H]3c4ccc(O)cc4CC[C@H]3[C@H]12` gave an Activity [5] of 7, a Vaginal activity [1] of 0.42 and a Uterotropic activity [2] of 0. The RHA (Rattus norvegicus) was 2.3% and the Vaginal activity [4] was 21.
With `CCOC(=O)CC[C@H]1C[C@H](O)[C@@]2(C)CC[C@@H]3c4ccc(O)cc4CC[C@H]3[C@H]12` the RHA (Rattus norvegicus) was 674%.
Compound `COC(=O)C[C@@H]1Cc2cc(O)ccc2[C@H]2CC[C@]3(C)[C@@H](O)CC[C@H]3[C@H]12` has an RHA (Rattus norvegicus) of 30%.
Work on `CCOC(=O)C[C@H]1C[C@]2(C)[C@@H](O)CC[C@H]2[C@@H]2CCc3cc(O)ccc3[C@@H]12` yielded an Activity [5] of 70 and an RHA (Rattus norvegicus) of 152%.
